STEP block – inhibitors of human striatal-enriched phosphatase STEP; 360,000 compounds, 0.25% hits; inhibition, % at 20 µM; recombinant STEP, OMFP fluorogenic substrate, fluorescence; AID 588621;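 active = inhibition at 20 µM, scaled per plate between control wells, above about 37%, limit read from the data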
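System: isolated STEP enzyme; schedule: 20 min enzyme reaction at room temperature, protected from light; medium: Bis-Tris buffer pH 6.0, 2.5 mM DTT, 0.005% Tween 20; signal: fluorescence, 480/540 nm; dosing: single compound dose of 20 µM, 1% DMSO final; also added: OMFP substrate, 25 µM final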
Rpn11 block – inhibitors of human proteasome Rpn11 | O00487 | human 26S proteasome, Ub4-pepOG fluorescence polarization; 20S core pre-blocked with epoxomicin | inhibition, % at 20 µM | 360,000 compounds, 0.59% hits | AID 588493;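 active = inhibition at 20 µM, scaled to each plate's controls, above about 33%, limit read from the data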
Target sequence (O00487 whole entry, looked up): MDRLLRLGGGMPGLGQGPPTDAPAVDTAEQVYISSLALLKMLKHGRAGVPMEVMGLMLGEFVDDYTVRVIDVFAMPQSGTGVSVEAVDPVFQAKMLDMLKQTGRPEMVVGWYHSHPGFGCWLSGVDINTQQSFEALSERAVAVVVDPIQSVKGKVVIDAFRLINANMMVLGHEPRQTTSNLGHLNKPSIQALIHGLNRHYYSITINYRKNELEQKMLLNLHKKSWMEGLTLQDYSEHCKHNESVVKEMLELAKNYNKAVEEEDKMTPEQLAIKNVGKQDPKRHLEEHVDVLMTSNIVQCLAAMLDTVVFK
LMPTP block – blocks human LMPTP phosphatase. recombinant LMPTP-A, OMFP fluorogenic substrate, fluorescence intensity. inhibition, % at 20 µM. 360,000 compounds, 0.22% hits;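 active = compounds that cut the enzyme signal by at least half of the control window in the single-dose screen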
Target sequence (P24666 whole entry, looked up): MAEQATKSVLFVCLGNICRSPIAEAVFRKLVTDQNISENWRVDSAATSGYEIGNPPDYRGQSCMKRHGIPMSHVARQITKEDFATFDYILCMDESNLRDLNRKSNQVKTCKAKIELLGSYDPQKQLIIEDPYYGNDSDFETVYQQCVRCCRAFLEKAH
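Test system: LMPTP-A, protein tyrosine phosphatase of low molecular weight; Input: 0.625 nM enzyme; Incubation: 50 min dark incubation at room temperature; Signal: endpoint fluorescence intensity from OMFP dephosphorylation; Read-out basis: % inhibition versus control wells.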
Scp1 inh – blocks human Scp-1 phosphatase activity. 340,000 compounds, 0.88% hits. inhibition, % at 20 µM. Recombinant Scp1, phosphopeptide, malachite green phosphate absorbance;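 active = inhibition above about 50% at 20 µM, limit read from the data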
Target sequence (Q9GZU7 76-261 limits assumed): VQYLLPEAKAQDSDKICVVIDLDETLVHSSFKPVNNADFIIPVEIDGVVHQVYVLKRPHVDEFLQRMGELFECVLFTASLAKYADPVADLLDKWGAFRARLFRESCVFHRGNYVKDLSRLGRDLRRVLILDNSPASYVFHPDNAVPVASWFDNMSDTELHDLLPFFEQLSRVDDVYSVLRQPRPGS
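assay system = SCP-1 phosphatase catalytic domain, residues 76-261 | buffer or medium = 50 mM Tris acetate pH 5.5, 0.005% Tween-20, 10 mM MgCl2 | incubation = enzyme reaction 45 min at room temperature, colour 5 min, stabilisation 30 min | signal = Phosphate-binding colour reagent, absorbance read at 630 nm | measure = % inhibition at 20 µM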
DNMT1 inh – blocks human DNA methyltransferase DNMT1 | P26358 | DNMT1 molecular beacon, Hinp1I cleavage, fluorescence | inhibition (reported as % activation of signal), % at 10 µM | 360,000 compounds, 0.83% hits; in the data active = inhibition above about 50%
DNMT1 interf DR – counter-screen for DNMT1 inhibitors: spectral interference, dose response. shares compounds with DNMT1 inh. molecular beacon fluorescence. IC50, µM. AID 602382. 200 tested, under 10 active; call rule not given here
DNMT1 inh conf – DNMT1 inhibition confirmation, single concentration. 2,300 compounds, 8% hits. shares compounds with DNMT1 inh. AID 602385. inhibition, % at 10 µM. DNMT1 molecular beacon HinP1I cleavage, fluorescence;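 active = average inhibition of at least 30% in the single-concentration confirmation test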
Beacon interf – beacon fluorescence artifact counter-screen; shares compounds with DNMT1 inh; DNMT1 molecular beacon spectral interference counterscreen, fluorescence 485/520; AID 602387; activation (fluorescence interference), % at 10 µM; 2,300 compounds, 1% hits;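 active = activation of at least 30% at 10 µM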;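 note: DNMT1 catalytic domain with a HinP1I cleavage step and a FAM/dabcyl DNA beacon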
Of the large screens only hits and unclear results are named; the others gave an inactive call (follow-up assays come after a bar, where shown). An excerpt weighted towards active compounds, which were near 2% of everything screened.

COCCCn1c(C(=O)Nc2ccc3c(c2)OCO3)cc2c(=O)n3cccc(C)c3nc21	DNMT1 inh 83 (no result: Scp1 inh) | DNMT1 inh conf inactive | Beacon interf inactive
CC(C)Oc1cccc(NC(=O)C2(C)CCCN2C(=O)C(C)C)c1 (stereo unspecified)	none (no result: Scp1 inh)
N#Cc1cnn(Cc2ccccc2)c1N	DNMT1 inh 72 | DNMT1 inh conf inactive | Beacon interf inactive
Cc1ccccc1-c1ccc(=O)n(CC(=O)Nc2ccc(-n3cnnn3)cc2)n1	DNMT1 inh 90 | DNMT1 inh conf inactive | Beacon interf inactive
COc1cc2c(cc1NC(=O)CSc1nnnn1-c1ccccc1)oc1ccccc12	DNMT1 inh 52 | DNMT1 inh conf inactive | Beacon interf inactive
C=CCOc1ccc(C(c2c(C(=O)O)[nH]c3ccccc23)c2c(C(=O)O)[nH]c3ccccc23)cc1	DNMT1 inh 86 | DNMT1 inh conf inactive | Beacon interf inactive
CCOC(=O)N1CCC(NS(=O)(=O)c2ccc3c(c2)oc(=O)n3C)CC1	DNMT1 inh 53 | DNMT1 inh conf inactive | Beacon interf inactive
CCOCCCn1c(=NC(C)=O)c(C#N)cc2c(=O)n3cccc(C)c3nc21	none
O=C1NC(=O)C(c2ccccc2)(c2ccc(O)cc2)N1 (stereo unspecified)	none
CNc1ccc(Br)cc(C(=O)/C=C/c2ccc3c(c2)OCO3)c1=O	DNMT1 inh 65 | DNMT1 inh conf inactive | Beacon interf inactive
CCOC(=O)c1cc(-c2ccc(C)cc2)n(CC(=O)NCc2ccco2)c1C	DNMT1 inh 50 | DNMT1 inh conf inactive | Beacon interf inactive
Cc1cccc(C)c1NC(=O)CN(C)C(=O)c1ccc(N2C(=O)CCC2=O)cc1	none
N#Cc1c2nc3ccccc3nc2n2cc(NC(=O)c3ccc(F)cc3)ccc12	DNMT1 inh 103 | DNMT1 inh conf inactive | Beacon interf inactive
COc1ccc(Cc2c(-c3ccccc3)nc3ccc(Cl)cn23)c(C)c1	none (no result: Scp1 inh)
CNc1nnc(SCC(=O)N2c3ccccc3NC(=O)CC2C)s1 (stereo unspecified)	none
CN1CCc2c(sc3nc(SCC(N)=O)n(-c4ccccc4)c(=O)c23)C1	none
COc1ccc(CNC(=O)CN(C(=O)CCC(=O)Nc2ccccn2)c2ccc(C)cc2)cc1	none
C[C@H](CO)N1C[C@H](C)[C@@H](CN(C)Cc2ccc(Cl)c(Cl)c2)Oc2c(NC(=O)Cc3ccccc3)cccc2C1=O	none
Cc1ccc(NC(=O)C2C3C=CC4(O3)C2C(=O)N(CCCN2CCCC(C)C2)C4C(=O)NC2CCCCC2)cc1 (stereo unspecified)	none
CCOc1cc(C#N)ccc1OCC(=O)NNC(=O)CC1CCS(=O)(=O)C1 (stereo unspecified)	DNMT1 inh 77 | DNMT1 inh conf inactive | Beacon interf inactive
CC(C)(C)NC(=O)C1(C)CCC(=O)N1C1CCN(Cc2ccccc2)CC1 (stereo unspecified)	none (no result: Scp1 inh)
O=C(O)c1ccc(-n2cccc2/C=C2/NC(=O)N(c3cccc(Cl)c3)C2=O)cc1	STEP block 43, Scp1 inh 77, DNMT1 inh 94 (not shown: Rpn11 block) | DNMT1 interf DR inactive | DNMT1 inh conf 84 | Beacon interf inactive
COc1ccc2sc3c(=O)[nH]c4ccccc4c3c2c1	DNMT1 inh 58 | DNMT1 inh conf inactive | Beacon interf inactive
O=C(O)c1ccc(-n2cccc2/C=C2/NC(=O)N(c3ccccc3)C2=O)cc1	STEP block 73, Scp1 inh 89, DNMT1 inh 93 | DNMT1 interf DR inactive | DNMT1 inh conf 83 | Beacon interf inactive
CC(=O)NCC1(c2ccccc2)CCN(CCCC(=O)c2ccc(F)cc2)CC1	none (no result: Scp1 inh)
Cc1cc(C)c2oc(-c3ccc(C)c(NC(=S)NC(=O)c4cccs4)c3)nc2c1	DNMT1 inh 51 | DNMT1 inh conf inactive | Beacon interf inactive
Cc1cc[n+](CC(=O)c2cccc([N+](=O)[O-])c2)c2ccccc12	DNMT1 inh 53 | DNMT1 interf DR inactive | DNMT1 inh conf 43 | Beacon interf inactive
CC(=O)Nc1ccc(OC(F)(F)C(F)F)c(NC(C)=O)c1	none
COC(=O)c1c(C)[nH]c(O)c1C=Nc1ccc(C(C)C)cc1	none
COc1ccc(/C=N/Nc2ccc([N+](=O)[O-])cc2S(=O)(=O)N2CCN(C)CC2)cc1	DNMT1 inh 56 (not shown: Rpn11 block) | DNMT1 inh conf inactive | Beacon interf inactive
Cc1c(NS(=O)(=O)c2cccc(C(=O)NCc3ccco3)c2)c(=O)n(-c2ccccc2)n1C	DNMT1 inh 78 | DNMT1 inh conf inactive | Beacon interf inactive
Cn1c(=O)c(=O)n(C)c2cc(S(=O)(=O)CCC(=O)Nc3c(F)c(F)c(F)c(F)c3F)ccc21	none
CC(C)n1c(=S)[nH]c2scc(-c3cccs3)c2c1=O	DNMT1 inh 80 | DNMT1 inh conf inactive | Beacon interf inactive
COc1cc2nc(CN3CCN(S(=O)(=O)c4ccccc4[N+](=O)[O-])CC3)[nH]c(=O)c2cc1OC	none (no result: Scp1 inh)
COc1ccc(-c2c(-c3cc(OC)cc(OC)c3)n(C)c3ccc(-c4cnc(N)nc4)cc23)cc1	DNMT1 inh 54 | DNMT1 inh conf inactive | Beacon interf inactive
Cc1cccc(NC(=O)CSc2nnc(-c3ccco3)c(-c3ccco3)n2)c1	none
Cc1ccc(-c2ccc(/C=N\NC(=O)c3cc4c(ccc5ccccc54)o3)o2)cc1[N+](=O)[O-]	DNMT1 inh 72 | DNMT1 inh conf inactive | Beacon interf inactive
CC(=O)Nc1cccc(-c2ccnc3c2CC(C)(C(=O)Nc2cccc(Oc4ccccc4)c2)O3)c1 (stereo unspecified)	none (no result: Scp1 inh)
N#Cc1ccccc1/C=N/Nc1nc(-c2ccccc2)c2cc(Cl)ccc2n1	DNMT1 inh 66 | DNMT1 inh conf inactive | Beacon interf inactive
CC1(C(=O)NS(=O)(=O)C2CC2)CCCN(C(=O)c2ccc(F)c(Cl)c2)C1 (stereo unspecified)	none (no result: Scp1 inh)
O=C(CCN1C(=O)/C(=C/C=C/c2ccccc2)SC1=S)Nc1cccnc1	DNMT1 inh 62 | DNMT1 inh conf inactive | Beacon interf inactive
Cc1cc(Br)cn2c(Cc3ccsc3)c(-c3ccco3)nc12	DNMT1 inh 52 (no result: Scp1 inh) | DNMT1 inh conf inactive | Beacon interf inactive
N#Cc1nc(-c2cccs2)oc1NCC1CCCO1 (stereo unspecified)	DNMT1 inh 67 | DNMT1 inh conf inactive | Beacon interf inactive
O=C(O)CCCCCN1C(=O)/C(=C\c2cn(-c3ccccc3)nc2-c2cccs2)SC1=S	Scp1 inh 66, DNMT1 inh 85 | DNMT1 interf DR 60 | DNMT1 inh conf 44 | Beacon interf inactive
O=[N+]([O-])c1cccc(-c2c(-c3ccccc3)ncc3ccc(F)cc23)c1	none
Cc1ccc(C)c(OCC(=O)Nc2ccc(C(=O)O)cc2NC(=O)COc2cc(C)ccc2C)c1	none
CCC1SC(=Nc2cccc(C)c2)NC1=O (stereo unspecified)	none
O=C(Nc1ccc(Cl)cc1)c1cc(-c2cccs2)on1	DNMT1 inh 50 | DNMT1 inh conf inactive | Beacon interf inactive
